According to ChEMBL document CHEMBL1147249, “Sunpollenol and five other rearranged 3,4-seco-tirucallane-type triterpenoids from sunflower pollen and their inhibitory effects on Epstein-Barr virus activation” (J Nat Prod, 2003):

Assays:
Assay type in all cases: cell-based
Raji [1] = experiment: Inhibition of 12-O-tetradecanoylphorbol-13-acetate-induced EBV-early antigen activation in human Raji cells assessed as early antigen induction at 10 molar ratio after 48 hrs by conventional indirect immunofluorescence technique relative to TPA; set-up: scale not given: the % may be the effect or the level left; details: human gammaherpesvirus 4
Outline: (§1)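 Raji cells (1 × 10^6 cells/mL, RPMI-1640 with 10% FBS) were induced with 4 mM n-butyric acid plus […] TPA (20 ng/mL in DMSO). Test compound (32, 16, 3.2, 0.32 nmol in 1 mL) was present for 48 h at 37 °C. EA-positive cells were stained with NPC patient sera and detected by indirect immunofluorescence, at least 500 cells per assay, three repeats. Results are given as percent of butyrate+TPA control.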

Raji [2] = experiment: Inhibition of 12-O-tetradecanoylphorbol-13-acetate-induced EBV-early antigen activation in human Raji cells assessed as early antigen induction at 100 molar ratio after 48 hrs by conventional indirect immunofluorescence technique relative to TPA; set-up: scale not given: the % may be the effect or the level left; details: human gammaherpesvirus 4; outline: as §1
[3] = Cytotoxicity against human Raji cells assessed as cell viability at 1000 molar ratio after 48 hrs by trypan blue staining method; details: read-out: Activity
Outline: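 Raji cells (EBV genome-carrying, nonproducer) at 1 × 10^6 cells/mL in RPMI-1640 with 10% FBS were exposed to 4 mM n-butyric acid, […] TPA and test compound at 37 °C in a CO2 incubator. Viability was scored by Trypan Blue staining and given as percent viable Raji cells.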

Raji [4] = experiment: Inhibition of 12-O-tetradecanoylphorbol-13-acetate-induced EBV-early antigen activation in human Raji cells assessed as early antigen induction at 1000 molar ratio after 48 hrs by conventional indirect immunofluorescence technique relative to TPA; set-up: scale not given: the % may be the effect or the level left; details: human gammaherpesvirus 4; outline: as §1
Raji [5] = experiment: Inhibition of 12-O-tetradecanoylphorbol-13-acetate-induced EBV-early antigen activation in human Raji cells assessed as early antigen induction at 500 molar ratio after 48 hrs by conventional indirect immunofluorescence technique relative to TPA; set-up: scale not given: the % may be the effect or the level left; details: human gammaherpesvirus 4; outline: as §1

SMILES	Activity (Raji [1])	Activity (Raji [2])	viability at 48 h, 1000 molar ratio [3]	Activity (Raji [4])	Activity (Raji [5])
CC(C)=CCC[C@H](C)[C@@H]1CC[C@]2(C)[C@H]3CC[C@@]4(C(C)(C)O)OCCC[C@H]4[C@]3(C)CC[C@@]12C [SUNPOLLENOL]	96.8%	74.3%	70%	3.1%	30.5%
C[C@@H](CC[C@H](O)C(C)(C)O)[C@@H]1CC[C@]2(C)[C@H]3CC[C@@]4(C(C)(C)O)OCCC[C@H]4[C@]3(C)CC[C@@]12C [(24S)-24,25-DIHYDROXYSUNPOLLENOL]	94.2%	73.3%	70%	0%	25.3%
CC1=C(/C=C/C(C)=C/C=C/C(C)=C/C=C/C=C(C)/C=C/C=C(C)/C=C/C2=C(C)CCCC2(C)C)C(C)(C)CCC1	100%	–	–	8.6%	–
C[C@@H](CC[C@H]1OC1(C)C)[C@@H]1CC[C@]2(C)[C@H]3CC[C@@]4(C(C)(C)O)OCCC[C@H]4[C@]3(C)CC[C@@]12C [(24R)-24,25-EPOXYSUNPOLLENOL]	91.8%	72.6%	60%	0%	26.3%
C[C@@H](C/C=C/C(C)(C)O)[C@@H]1CC[C@]2(C)[C@H]3CC[C@@]4(C(C)(C)O)OCCC[C@H]4[C@]3(C)CC[C@@]12C [(23E)-23-DEHYDRO-25-HYDROXYSUNPOLLENOL]	90%	70.6%	70%	0%	22%
C[C@@H](CC[C@@H](O)C(C)(C)O)[C@@H]1CC[C@]2(C)[C@H]3CC[C@@]4(C(C)(C)O)OCCC[C@H]4[C@]3(C)CC[C@@]12C	92.5%	72.4%	70%	0%	24.4%
C[C@@H](CC[C@@H]1OC1(C)C)[C@@H]1CC[C@]2(C)[C@H]3CC[C@@]4(C(C)(C)O)OCCC[C@H]4[C@]3(C)CC[C@@]12C	97.4%	75.9%	70%	0%	27.3%
